Measurements published in ChEMBL document CHEMBL1129476, “In vivo activity and hydrophobicity of cytostatic aziridinyl quinones” (J Med Chem, 1996).

Key:
L1210 [1] = assay: log 1/ID75 for the in vitro clonogenic L1210 assay with ID75 in umol/L; type: functional, Mus musculus
[2] = log KGSH for the rate k of glutathione (GSH) consumption in 1/s; type: functional
[3] = Observed rate of hydrolysis (logKobs) (pH=4.0); type: ADME
Summary of the method: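 Hydrolysis followed by cyclic voltammetry at 20 °C in deaerated 0.1 M acetate buffers (pH 5.0–3.5) or 0.02 M NaH2PO4 (pH 3.5, 3.0), ionic strength 0.1 M (NaNO3). Decrease of the parent cathodic peak tracked over time. Pseudo-first-order kobs from linear regression of log concentration versus time.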

[4] = Electrochemically observed pKa (pKred) of aziridines; type: physicochemical; conditions: read-out: pKred
Nucleic Acid = assay: (§1) DNA cross link ratio at pH=5.0 and 50 umol/L compound; type: functional
L1210 [5] = assay: log 1/D125 for the dose (mmol/kg) to give 125%T/C ratio (L1210) in vivo; type: functional, Mus musculus
B16 = assay: log 1/D125 or the dose (mmol/kg) to give 125%T/C ratio (B16) in vivo; type: functional, Mus musculus
[6] = log 1/anion production.; type: functional
[7] = E1/2 for the half-wave potential at pH=7.0 in V57; type: ADME
[8] = log 1/LD50 for LD50 (mmol/kg); type: ADME
Fungi = assay: (§2) log 1/MIC for fungi in mmol/L; type: functional
[9] = Partition coefficient (logP); type: physicochemical; conditions: octanol/water
Summary of the method: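 Micro shake-flask: buffered aqueous compound solution (pH 6.50) shaken with an equal volume of water-saturated 1-octanol at room temperature, 3 × 120 s. Centrifuged 14000g, 15 min. Aqueous phase analysed by RP-HPLC against the unshaken solution (methanol 30, 50 or 70 wt%, 1.0 mL/min, UV 254 nm). Run in duplicate, or quadruplicate if needed.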

[10] = HPLC capacity factor (logK); type: ADME
[11] = as §2; type: functional
[12] = as §1; type: functional

## CC1=C(N2CC2)C(=O)C(CCOC(N)=O)=C(N2CC2)C1=O
L1210 [1]
  Log 1/ID75 (uM L-1): 1.82
[2]
  Log k GSH (s-1): -4.92
[3]
  Log Kobs: -4.05
[4]
  pKa: 8.9
Nucleic Acid
  DNA cross-link ratio: 0.27
L1210 [5]
  Log 1/D125 (L1210) (mM kg-1): 2.86
B16
  Log 1/D125 (mM kg-1): 3.49
[6]
  Log 1/conc (mM min-1 L-1): 1.02
[7]
  E 1/2: -0.213
[8]
  Log 1/LD50 (mM kg-1): 1.99

## CCC1=C(N2CC2)C(=O)C(Br)=C(N2CC2)C1=O
L1210 [1]
  Log 1/ID75 (uM L-1): 2.82
[2]
  Log k GSH (s-1): -3
[3]
  Log Kobs: -4.3
[4]
  pKa: 8.8
Nucleic Acid
  DNA cross-link ratio: 0.15
L1210 [5]
  Log 1/D125 (L1210) (mM kg-1): 1.41
B16
  Log 1/D125 (mM kg-1): 2.6
[6]
  Log 1/conc (mM min-1 L-1): 2.42
[7]
  E 1/2: -0.21
Fungi
  Log 1/MIC (mM L-1): 1.57
[8]
  Log 1/LD50 (mM kg-1): 1.39

## CCOC(=O)NC1=C(N2CC2)C(=O)C(NC(=O)OCC)=C(N2CC2)C1=O [DIAZIQUONE]
[9]
  logP: 0.04
L1210 [1]
  Log 1/ID75 (uM L-1): -0.57
[2]
  Log k GSH (s-1): -4.64
[3]
  Log Kobs: -4.25
[4]
  pKa: 8.3
Nucleic Acid
  DNA cross-link ratio: 0.14
L1210 [5]
  Log 1/D125 (L1210) (mM kg-1): 2.26
B16
  Log 1/D125 (mM kg-1): 2.32
[10]
  Log K: -0.48
[6]
  Log 1/conc (mM min-1 L-1): 1.56
[7]
  E 1/2: -0.149
Fungi
  Log 1/MIC (mM L-1): -0.29
[8]
  Log 1/LD50 (mM kg-1): 1.54

## O=C1C(Br)=C(N2CC2)C(=O)C(Br)=C1N1CC1
L1210 [1]
  Log 1/ID75 (uM L-1): 0.35
[11]
  Log 1/MIC (mM L-1): 1.54
[3]
  Log Kobs: -4.7
[10]
  Log K: 0.474
[6]
  Log 1/conc (mM min-1 L-1): 2.87

## COC(COC(N)=O)C1=C(N2CC2)C(=O)C(C)=C(N2CC2)C1=O (centres undefined) [CARBOQUONE]
[9]
  logP: -0.15
L1210 [1]
  Log 1/ID75 (uM L-1): 1.05
[2]
  Log k GSH (s-1): -5.15
[3]
  Log Kobs: -3.65
[4]
  pKa: 8.6
Nucleic Acid
  DNA cross-link ratio: 0.26
L1210 [5]
  Log 1/D125 (L1210) (mM kg-1): 3.21
B16
  Log 1/D125 (mM kg-1): 3.32
[10]
  Log K: -0.438
[6]
  Log 1/conc (mM min-1 L-1): 0.57
[7]
  E 1/2: -0.182
Fungi
  Log 1/MIC (mM L-1): -1.19
[8]
  Log 1/LD50 (mM kg-1): 1.73

## O=C1C=C(N2CC2)C(=O)C=C1N1CC1
[9]
  logP: 0.18
L1210 [1]
  Log 1/ID75 (uM L-1): 1.68
[2]
  Log k GSH (s-1): -3.24
[3]
  Log Kobs: -2.57
[4]
  pKa: 7.5
Nucleic Acid
  DNA cross-link ratio: 0.29
L1210 [5]
  Log 1/D125 (L1210) (mM kg-1): 2.77
B16
  Log 1/D125 (mM kg-1): 3.16
[6]
  Log 1/conc (mM min-1 L-1): 2.09
[7]
  E 1/2: -0.105
Fungi
  Log 1/MIC (mM L-1): 2.58
[8]
  Log 1/LD50 (mM kg-1): 1.8

## CC1=C(N2CC2C)C(=O)C(Br)=C(N2CC2C)C1=O (centres undefined)
L1210 [1]
  Log 1/ID75 (uM L-1): 2.66
[3]
  Log Kobs: -3.85
[4]
  pKa: 9.2
[12]
  lnK: 0.03
L1210 [5]
  Log 1/D125 (L1210) (mM kg-1): 1.79
B16
  Log 1/D125 (mM kg-1): 1.71
[6]
  Log 1/conc (mM min-1 L-1): 2.5
[7]
  E 1/2: -0.194
Fungi
  Log 1/MIC (mM L-1): 1.01
[8]
  Log 1/LD50 (mM kg-1): 1.59
